Data taken from ChEMBL document CHEMBL1133103, “Design, synthesis, and structure-activity relationships of novel non-imidazole histamine H(3) receptor antagonists” (J Med Chem, 2000).

Legend:
[1] = target: Histamine H3 receptor (Cavia porcellus) (UniProt Q9JI35); assay: Tested in vitro against histamine H3 receptor mediated inhibition of cholinergic neurogenic contractions in isolated guinea pig ileum; type: functional, tissue-based
Procedure, shortened: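 Electrically stimulated guinea-pig ileum, where H3 receptors mediate inhibition of cholinergic neurogenic contractions. Agonist was (R)-α-methylhistamine. pKB ± SEM was estimated from single shifts of the agonist concentration-effect curve in at least four separate tissues, for compounds acting as surmountable antagonists. Compounds were given as dihydrochloride salts.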

[2] = target: T1, Histamine H3 receptor (Cavia porcellus, UniProt Q9JI35); assay: In vitro binding affinity for histamine H3 receptor was determined in guinea-pig cerebral cortex using [3H](R)-alpha-methylhistamine; type: tissue-based
T1 sequence (Q9JI35 whole entry): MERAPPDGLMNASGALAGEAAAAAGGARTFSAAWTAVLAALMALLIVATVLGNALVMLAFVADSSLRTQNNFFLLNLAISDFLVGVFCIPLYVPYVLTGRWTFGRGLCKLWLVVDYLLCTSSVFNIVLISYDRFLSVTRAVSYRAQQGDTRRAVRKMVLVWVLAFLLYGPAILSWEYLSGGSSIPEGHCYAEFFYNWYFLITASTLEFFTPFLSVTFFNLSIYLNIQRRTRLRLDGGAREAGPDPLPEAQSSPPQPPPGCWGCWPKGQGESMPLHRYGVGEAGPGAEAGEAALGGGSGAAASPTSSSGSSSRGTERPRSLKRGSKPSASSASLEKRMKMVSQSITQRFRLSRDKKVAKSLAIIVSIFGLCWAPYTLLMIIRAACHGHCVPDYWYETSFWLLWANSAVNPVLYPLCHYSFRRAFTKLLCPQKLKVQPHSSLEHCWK

[3] = target: T1, Histamine H3 receptor; assay: In vitro binding affinity towards histamine H3 receptor was determined in guinea-pig cerebral cortex using [3H](R)-alpha-methylhistamine

Sequence of Histamine H3 receptor (Cavia porcellus) (Q9JI35 whole entry): as above

| SMILES | pKB [1] | Ki [2] [nM] | Ki [3] [nM] |
| --- | --- | --- | --- |
| CN(C)CCCSC(=N)N | 5.93 | 47.9 | – |
| N=C(NCCCCCN1CCCC1)NCC12CC3CC(CC(C3)C1)C2 | 7.9 | 3.55 | – |
| N=C(NCCCCCN1CCCCCCC1)NCC12CC3CC(CC(C3)C1)C2 | 7.37 | 30.2 | – |
| O=[N+]([O-])c1ccc(OCCCCCN2CCCC2)cc1 | – | – | 39 |
| N=C(N)N(CCCCCCCCN1CCCC1)Cc1ccc(Cl)cc1 | 8.09 | 4.68 | – |
| N=C(NCCCCCN1CCCCC1)NCC12CC3CC(CC(C3)C1)C2 | 8.14 | 10.7 | – |
| N=C(N)N(CCCCN1CCCC1)Cc1ccc(Cl)cc1 | 7.34 | 7.94 | – |
| N=C(NCCCCCN1CCCC1)NCC1CCCCCC1 | 7.67 | 3.55 | – |
| O=S(=O)(NCCCN1CCCC1)NCc1ccc(Cl)cc1 | 6.21 | 229 | – |
| N=C(N)N(CCCCCCCN1CCCC1)Cc1ccc(Cl)cc1 | 8.38 | 2 | – |
| N=C(NCCCCCN1CCCCCC1)NCC12CC3CC(CC(C3)C1)C2 | 7.84 | 7.94 | – |
| CN(C)CCCNS(=O)(=O)c1ccc2ccccc2c1 | 5.52 | 1000 | – |
| N=C(N)N(CCCCCN1CCCC1)Cc1ccc(Cl)cc1 | 7.91 | 1.07 | – |
| N=C(NCCCCCN1CCCC1)NCC1CCCCC1 | 7.52 | 1.41 | – |
| O=[N+]([O-])c1ccc(OCCCN2CCC(Nc3nc4ccccc4s3)CC2)cc1 | – | 6.31 | – |
| O=S(=O)(NCCCN1CCCC1)c1ccc2ccccc2c1 | 5.96 | 324 | – |
| O=S(=O)(Cc1ccc(Cl)cc1)NCCCN1CCCC1 | 6.24 | 537 | – |
| N=C(N)N(CCCCCCN1CCCC1)Cc1ccc(Cl)cc1 | 8.39 | 4.17 | – |

Second part, led by results:

| pKB [1] | Ki [2] [nM] | SMILES | Ki [3] [nM] |
| --- | --- | --- | --- |
| 6.2 | 20 | N=C(NCCCN1CCCC1)NCc1ccccc1 | – |
| 6.46 | 25.7 | N=C(NCCCN1CCCC1)NCc1cccc(Br)c1 | – |
| 5.66 | 407 | S=C(NCCCN1CCCC1)NCc1ccc(Cl)cc1 | – |
| 6.03 | 53.7 | N=C(NCCCN1CCCC1)Nc1ccc(Cl)cc1 | – |
| 6.08 | 83.2 | COc1ccc(C/N=C(\N)NCCCN2CCCC2)cc1 | – |
| 6.27 | 42.7 | N=C(NCCCN1CCCC1)NCc1ccccc1Br | – |
| 6.43 | 53.7 | N=C(NCCCN1CCCC1)NCc1ccc(I)cc1 | – |
| 7.32 | 5.13 | N=C(NCCCCN1CCCC1)NCc1ccc(Cl)cc1 | – |
| 7.3 | 5.37 | N=C(NCCCCCN1CCCC1)NCc1ccc(Cl)cc1 | – |
| 6.42 | 56.2 | N=C(NCCCN1CCCC1)NCc1ccc(Cl)cc1 | – |
| 7.06 | 7.59 | N=C(NCCCCCN1CCCC1)NCCc1ccc(Cl)cc1 | – |
| 6.45 | 4.68 | N=C(NCCCN1CCCC1)NCc1ccc(Br)cc1 | – |
| 6.24 | 6.76 | N=C(NCCCCN1CCCC1)NCCc1ccc(Cl)cc1 | – |
| 6.68 | 0.933 | N=C(NCCCN1CCCC1)NCCc1ccc(Cl)cc1 | – |
| 6.1 | 100 | N=C(NCCCN1CCCC1)NCc1ccc(C(F)(F)F)cc1 | – |
